The source of these data is ChEMBL document CHEMBL4431328, “Development of a Single-Chain Peptide Agonist of the Relaxin-3 Receptor Using Hydrocarbon Stapling” (J Med Chem, 2016).

Calls of active or inactive are those of the source. The rule behind the calls is not given here. Where a SMILES comes first, the peptide text is derived from it. Bridges are numbered along the chain shown (N, C = ends). [ ]: non-standard residue; d: D form. S5 = C=CCCC[C@](C)(N)C(=O)O

Data set [1] deals with T1, Relaxin-3 receptor 1 (Homo sapiens, UniProt Q9NSD7).
T1 sequence (Q9NSD7 whole entry): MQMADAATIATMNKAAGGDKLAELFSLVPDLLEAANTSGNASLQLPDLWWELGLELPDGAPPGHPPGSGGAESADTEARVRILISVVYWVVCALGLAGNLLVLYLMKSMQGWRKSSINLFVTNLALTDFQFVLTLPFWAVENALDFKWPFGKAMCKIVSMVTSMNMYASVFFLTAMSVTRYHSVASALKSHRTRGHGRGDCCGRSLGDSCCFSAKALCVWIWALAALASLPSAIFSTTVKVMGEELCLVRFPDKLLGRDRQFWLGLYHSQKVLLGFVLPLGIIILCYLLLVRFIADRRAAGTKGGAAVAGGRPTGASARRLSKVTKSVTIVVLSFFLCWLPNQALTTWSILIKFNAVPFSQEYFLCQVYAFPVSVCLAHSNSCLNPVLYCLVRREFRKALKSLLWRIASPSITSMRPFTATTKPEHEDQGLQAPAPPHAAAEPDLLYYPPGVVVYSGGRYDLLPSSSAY
The data set can be described thus: Displacement of Eu-H3/15 from human RXFP3 receptor expressed in CHOK1 cells by time-resolved fluorescent whole cell binding assay. In kind it is cell-based.

In data set [2] the target is T1, Relaxin-3 receptor 1. Briefly: Agonist activity at human RXFP3 receptor expressed in CHOK1 cells cotransfected with beta-galactosidase assessed as inhibition of forskolin-stimulated cAMP by beta-galactosidase reporter gene assay. Type of data set: functional, cell-based. Background: Reporter assays use an easily measured gene product as a stand-in for the process of interest.

The target in data set [3] is T2, Relaxin-3 receptor 2 (Homo sapiens, UniProt Q8TDU9). Briefly: Displacement of Eu-INSL5 from human RXFP4 receptor expressed in CHOK1 cells by time-resolved fluorescent whole cell binding assay. Type of data set: cell-based.
The target of data set [4] is T2, Relaxin-3 receptor 2. The data set can be described thus: Agonist activity at human RXFP4 receptor expressed in CHOK1 cells cotransfected with beta-galactosidase assessed as inhibition of forskolin-stimulated cAMP by beta-galactosidase reporter gene assay. In kind it is functional, cell-based.
The target of a further data set is T3, Relaxin receptor 1 (Homo sapiens, UniProt Q9HBX9).
T3 sequence (Q9HBX9 whole entry): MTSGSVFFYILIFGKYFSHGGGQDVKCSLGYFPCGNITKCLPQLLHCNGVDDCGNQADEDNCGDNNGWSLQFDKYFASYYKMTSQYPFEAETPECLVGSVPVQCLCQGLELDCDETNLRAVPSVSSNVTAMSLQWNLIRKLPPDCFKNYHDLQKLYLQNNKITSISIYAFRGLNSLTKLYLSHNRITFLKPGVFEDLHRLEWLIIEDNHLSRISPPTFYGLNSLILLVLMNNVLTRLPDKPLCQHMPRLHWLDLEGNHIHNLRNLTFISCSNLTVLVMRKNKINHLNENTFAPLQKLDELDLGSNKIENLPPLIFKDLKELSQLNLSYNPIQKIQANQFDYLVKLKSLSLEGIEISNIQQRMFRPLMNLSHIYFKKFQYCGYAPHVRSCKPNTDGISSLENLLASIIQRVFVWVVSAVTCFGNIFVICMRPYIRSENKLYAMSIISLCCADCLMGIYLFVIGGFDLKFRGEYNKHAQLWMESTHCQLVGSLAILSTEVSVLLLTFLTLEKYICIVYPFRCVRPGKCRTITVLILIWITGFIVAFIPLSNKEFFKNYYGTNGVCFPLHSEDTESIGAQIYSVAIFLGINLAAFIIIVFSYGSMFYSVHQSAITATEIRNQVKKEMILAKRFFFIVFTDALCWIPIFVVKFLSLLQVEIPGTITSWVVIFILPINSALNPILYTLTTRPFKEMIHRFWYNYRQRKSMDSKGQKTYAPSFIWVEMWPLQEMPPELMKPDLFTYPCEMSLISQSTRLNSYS
Briefly: (§1) Agonist activity at RXFP1 receptor (unknown origin) expressed in HEK-293T cells cotransfected with beta-galactosidase assessed as cAMP activation by beta-galactosidase reporter gene assay. In kind it is functional, cell-based. The method in brief:
(§2)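 Tested for RXFP1 activation at concentrations up to 10 µM, alongside the […] as a reference.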

The target of data set [5] is T4, Relaxin receptor 1 (Homo sapiens) (UniProt Q9HBX9).
T4 sequence (whole entry): T3 sequence (Q9HBX9 whole entry)
The data set can be described thus: Agonist activity at RXFP1 receptor (unknown origin) expressed in HEK-293T cells cotransfected with beta-galactosidase assessed as cAMP activation at 10 uM by beta-galactosidase reporter gene assay. In kind it is functional, cell-based. In a few lines:
as §2

The test system of data set [6] is Rattus norvegicus. The data set can be described thus: Induction of food intake in satiated Sprague-Dawley rat at 1 nmol, icv during early light phase measured after 1 hr post dose. Type of data set: functional, organism-based.
The subject of data set [7] is Rattus norvegicus. The data set can be described thus: Induction of water intake in satiated Sprague-Dawley rat at 1 nmol, icv during early light phase measured after 1 hr post dose. In kind it is functional, organism-based.
Data set [8] has as its target T4, Relaxin receptor 1 (Homo sapiens). Described as §1. Type of data set: functional, cell-based. The method in brief: as §2
For data set [9], the target named is T1, Relaxin-3 receptor 1. Briefly: Agonist activity at human RXFP3 receptor expressed in CHOK1 cells assessed as ERK1/2 phosphorylation incubated for 5 mins by alphascreen surefire assay. In kind it is cell-based. On the technique in general: Alpha assays give light when donor and acceptor beads are brought close together.
Data set [10] is described as follows: Toxicity in satiated Sprague-Dawley rat assessed as behavioral changes at 1 nmol, icv during early light phase measured after 1 hr post dose under home cage condition. The conditions noted are these: in vivo, icv_or_intrathecal.

T2 sequence (Q8TDU9 whole entry): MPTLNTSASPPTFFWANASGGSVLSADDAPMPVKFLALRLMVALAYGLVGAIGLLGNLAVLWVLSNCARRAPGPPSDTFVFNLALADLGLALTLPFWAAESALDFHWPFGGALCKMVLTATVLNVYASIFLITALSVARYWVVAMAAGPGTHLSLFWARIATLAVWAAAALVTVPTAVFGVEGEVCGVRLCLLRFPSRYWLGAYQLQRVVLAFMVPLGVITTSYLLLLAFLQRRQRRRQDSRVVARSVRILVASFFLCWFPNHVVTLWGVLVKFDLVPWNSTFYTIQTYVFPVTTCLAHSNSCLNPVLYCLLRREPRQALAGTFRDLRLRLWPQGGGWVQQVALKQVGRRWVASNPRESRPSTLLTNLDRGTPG

A word on the Ki: it is the equilibrium dissociation constant of an inhibitor or competing ligand from its target. A high value points to weaker binding. By EC50 is commonly meant the concentration at which the effect is half-maximal. For `CC[C@H](C)[C@@H]1NC(=O)[C@H](Cc2ccccc2)NC(=O)[C@@](C)(NC(=O)[C@H](CCCNC(=N)N)NC(=O)CNC(=O)[C@H](CO)NC(=O)[C@H](CC(C)C)NC(=O)[C@H](CCCNC(=N)N)NC(C)=O)CCC/C=C/CCC[C@@](C)(C(=O)N[C@H](C(=O)N[C@H](C(=O)N[C@@H](Cc2ccccc2)C(=O)N[C@H](C(=O)N[C@@H](CO)C(=O)NCC(=O)NCC(=O)N[C@@H](CO)C(=O)N[C@@H](CCCNC(=N)N)C(=O)N[C@@H](Cc2c[nH]c3ccccc23)C(=O)O)[C@@H](C)O)[C@@H](C)CC)C(C)C)NC(=O)[C@H](CCCNC(=N)N)NC1=O` (Ac-RLSGR[S5]FIR[S5]VIFTSGGSRW-OH; staple (E) 6-10), the values for the Ki at Relaxin-3 receptor 1 [1] and on Relaxin-3 receptor 2 [3] were 107 nM and 123 nM, respectively. For the same compound, the EC50 at Relaxin-3 receptor 1 [2] is 5.25 nM; at Relaxin-3 receptor 2 [4] it was 120 nM; on Relaxin receptor 1, more than 10000 nM. For the same compound, the result in [5] was inactive.
For the compound `CC[C@H](C)[C@H](NC(=O)[C@H](Cc1ccccc1)NC(=O)[C@H](CCC(=O)O)NC(=O)[C@H](CCCNC(=N)N)NC(=O)CNC(=O)[C@H](CO)NC(C)=O)C(=O)N[C@@H](CCCNC(=N)N)C(=O)N[C@@H](C)C(=O)N[C@H](C(=O)N[C@H](C(=O)N[C@@H](Cc1ccccc1)C(=O)N[C@H](C(=O)N[C@@H](CO)C(=O)NCC(=O)NCC(=O)N[C@@H](CO)C(=O)N[C@@H](CCCNC(=N)N)C(=O)N[C@@H](Cc1c[nH]c2ccccc12)C(=O)O)[C@@H](C)O)[C@@H](C)CC)C(C)C` (Ac-SGREFIRAVIFTSGGSRW-OH), the EC50 was 8710 nM at Relaxin-3 receptor 1 [2], 2690 nM on Relaxin-3 receptor 2 [4] and more than 10000 nM at Relaxin receptor 1. On Relaxin-3 receptor 2 [3], this compound gave a Ki of more than 10000 nM. Also, in [5], the result was inactive.
In the case of `CC[C@H](C)[C@H](NC(=O)[C@H](Cc1ccccc1)NC(=O)[C@H](CCC(=O)O)NC(=O)[C@H](CCCNC(=N)N)NC(=O)CNC(=O)[C@H](CO)NC(C)=O)C(=O)N[C@@H](CCCNC(=N)N)C(=O)N[C@@H](CCCCN)C(=O)N[C@H](C(=O)N[C@H](C(=O)N[C@@H](Cc1ccccc1)C(=O)N[C@H](C(=O)N[C@@H](CO)C(=O)NCC(=O)NCC(=O)N[C@@H](CO)C(=O)N[C@@H](CCCNC(=N)N)C(=O)N[C@@H](Cc1c[nH]c2ccccc12)C(=O)O)[C@@H](C)O)[C@@H](C)CC)C(C)C` (Ac-SGREFIRKVIFTSGGSRW-OH), the values for the EC50 at Relaxin-3 receptor 1 [2], at Relaxin-3 receptor 2 [4] and on Relaxin receptor 1 were 4570 nM, 5890 nM and more than 10000 nM, respectively. The Ki at Relaxin-3 receptor 2 [3] was more than 10000 nM. In addition, in data set [5], the outcome was inactive.
With `CC[C@H](C)[C@@H]1NC(=O)[C@H](Cc2ccccc2)NC(=O)[C@@](C)(NC(=O)[C@H](CCCNC(=N)N)NC(=O)CNC(=O)[C@H](CO)NC(C)=O)CCC/C=C/CCC[C@@](C)(C(=O)N[C@H](C(=O)N[C@H](C(=O)N[C@@H](Cc2ccccc2)C(=O)N[C@H](C(=O)N[C@@H](CO)C(=O)NCC(=O)NCC(=O)N[C@@H](CO)C(=O)N[C@@H](CCCNC(=N)N)C(=O)N[C@@H](Cc2c[nH]c3ccccc23)C(=O)O)[C@@H](C)O)[C@@H](C)CC)C(C)C)NC(=O)[C@H](CCCNC(=N)N)NC1=O` (Ac-SGR[S5]FIR[S5]VIFTSGGSRW-OH; staple (E) 4-8), the result with Rattus norvegicus [6] was Active. Moreover, the result (with Rattus norvegicus [7]; in data set [5]) was inactive. The results for the Ki on Relaxin-3 receptor 1 [1] and at Relaxin-3 receptor 2 [3] were 275 nM and 316 nM, respectively. The EC50 on Relaxin-3 receptor 1 [2] is 3.31 nM; on Relaxin-3 receptor 2 [4], 112 nM; on Relaxin-3 receptor 1 [9], 0.12 nM. Moreover, the pEC50 result in [8] is “inactive”. Also, the Activity result in data set [10] was “Non-Toxic”.
